The values below come from ChEMBL document CHEMBL1641413, “Identification of 3-sulfonylindazole derivatives as potent and selective 5-HT(6) antagonists” (Bioorg Med Chem, 2011).

For orientation: Ki means the equilibrium dissociation constant of an inhibitor or competing ligand from its target. The low end stands for a stronger hold on the target, the high end for a looser hold on the target. As usually defined, the IC50 is the concentration needed to halve the response being measured.

For series [1], the target named is T1, 5-hydroxytryptamine receptor 6 (Homo sapiens, UniProt P50406). Put plainly: Displacement of [3H]-LSD from cloned human 5-HT6 receptor expressed in human HeLa cells. It is filed as cell-based. Summed up:
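Radioligand displacement of [³H]-LSD from cloned human 5-HT6 receptors stably expressed in HeLa cells; compounds tested as HCl salts; Ki values determined in triplicate.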
(In general: Displacement assays read how much labelled ligand stays bound in the presence of the test substance.)

The target of series [2] is T1, 5-hydroxytryptamine receptor 6. Kind of series: Antagonist activity at cloned human 5-HT6 receptor expressed in human HeLa cells assessed as inhibition of 5HT-induced cyclic AMP formation. It counts as functional, cell-based.
A short description of series [3]: % bound in plasma. It is filed as ADME, cell-free. Particulars: read-out: PPB.

T1 sequence (P50406 whole entry): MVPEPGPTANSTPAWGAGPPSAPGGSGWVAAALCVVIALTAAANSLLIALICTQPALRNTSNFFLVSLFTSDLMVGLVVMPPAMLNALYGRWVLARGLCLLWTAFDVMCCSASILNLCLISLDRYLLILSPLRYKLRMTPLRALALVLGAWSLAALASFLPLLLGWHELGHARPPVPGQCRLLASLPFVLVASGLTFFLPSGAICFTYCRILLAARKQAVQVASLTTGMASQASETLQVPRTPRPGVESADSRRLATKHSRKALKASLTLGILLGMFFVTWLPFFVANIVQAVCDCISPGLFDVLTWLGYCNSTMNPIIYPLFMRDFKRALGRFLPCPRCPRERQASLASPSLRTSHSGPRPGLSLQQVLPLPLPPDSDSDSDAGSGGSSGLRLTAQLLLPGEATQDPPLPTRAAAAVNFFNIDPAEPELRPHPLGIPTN

For the compound `CN(C)CCNC(=O)c1ccc2[nH]nc(S(=O)(=O)c3cccc4ccccc34)c2c1`, the affinity in series [1] corresponds to a Ki of 2.9 nM. The half-inhibitory concentration (IC50) in series [2] stood at 103 nM. Also, the fraction unbound in series [3] is > 0.2.

In turn, `NCCC(=O)Nc1cccc2c(S(=O)(=O)c3cccc4ccccc34)n[nH]c12` registered a Ki in series [1] of 3.4 nM. Besides, the fraction unbound in series [3] is > 0.2.

As to `O=S(=O)(c1cccc2ccccc12)c1n[nH]c2c(NCC3CCNCC3)cccc12`, the affinity in series [1] corresponds to a Ki of 17 nM. Moreover, in series [2], the concentration for half-maximal inhibition (IC50) amounted to 87 nM. Moreover, in series [3], the fraction unbound is > 0.2.

On to `O=S(=O)(c1ccc(F)cc1)c1n[nH]c2ccc(NC3CCNCC3)cc12`, for which, in series [1], the Ki worked out at 6.3 nM. Also, the half-inhibitory concentration (IC50) in series [2] came to 118 nM. The fraction unbound in series [3] is > 0.2.

For `O=S(=O)(c1cccc2ccccc12)c1n[nH]c2cccc(NC3CCCNC3)c12` (stereo not drawn), the affinity in series [1], expressed as Ki, was 4.2 nM. Further, the half-inhibitory concentration (IC50) in series [2] came to 88 nM. Besides, in series [3], the fraction unbound was > 0.2.

In series [1], `O=S(=O)(c1cccc2ccccc12)c1n[nH]c2ccc(CN3CCNCC3)cc12` gave an inhibition constant (Ki) of 0.24 nM. In addition, in series [2], the IC50 is 19 nM. For the same compound, the fraction unbound in series [3] was > 0.2.

Regarding `CC(N)CNc1ccc2[nH]nc(S(=O)(=O)c3cccc4ccccc34)c2c1` (stereo not drawn), the affinity in series [1], expressed as Ki, was 1.4 nM. The 50% inhibitory concentration (IC50) in series [2] was found to be 30 nM. Besides, the fraction unbound in series [3] was > 0.2.

In series [1], `NCCNc1ccc2c(S(=O)(=O)c3cccc4ccccc34)n[nH]c2c1` came in with an inhibitory constant (Ki) of 17 nM. Moreover, in series [2], the IC50 was determined as 87 nM. In addition, in series [3], the fraction unbound is > 0.2.

Consider `O=S(=O)(c1ccccc1)c1n[nH]c2ccc(NC3CCNCC3)cc12`, for which the Ki in series [1] worked out at 3.1 nM. In addition, in series [2], the 50% inhibitory concentration (IC50) worked out at 125 nM. Moreover, the fraction unbound in series [3] was > 0.2.

As to `CN(C)CCC(=O)Nc1ccc2c(S(=O)(=O)c3cccc4ccccc34)n[nH]c2c1`, the affinity in series [1] corresponds to a Ki of 44 nM. The fraction unbound in series [3] was > 0.2.

For the compound `O=S(=O)(c1ccc(Cl)cc1)c1n[nH]c2ccc(NC3CCNCC3)cc12`, the affinity in series [1], expressed as Ki, was 2.3 nM. Also, the half-maximal inhibitory concentration (IC50) in series [2] was determined as 44 nM. In addition, the fraction unbound in series [3] was > 0.2.

In series [1], `NCCC(=O)Nc1ccc2c(S(=O)(=O)c3cccc4ccccc34)n[nH]c2c1` yielded a Ki of 24 nM. For the same compound, the IC50 in series [2] amounted to 456 nM. Also, in series [3], the fraction unbound is > 0.2.

On to `O=C(Nc1cccc2c(S(=O)(=O)c3cccc4ccccc34)n[nH]c12)C1CCNCC1`, for which, in series [1], the Ki was found to be 28 nM. For the same compound, the fraction unbound in series [3] is > 0.2.

`CCN(CC)CCC(=O)Nc1cccc2c(S(=O)(=O)c3cccc4ccccc34)n[nH]c12` came in with a Ki in series [1] of 27 nM. Moreover, the IC50 in series [2] was 137 nM. For the same compound, the fraction unbound in series [3] was > 0.2.

As for `O=S(=O)(c1cccc2ccccc12)c1n[nH]c2c(NC3CCNCC3)cccc12`, the affinity in series [1], expressed as Ki, was 30 nM. The fraction unbound in series [3] is > 0.2.

`O=S(=O)(c1ccc(C(F)(F)F)cc1)c1n[nH]c2ccc(NC3CCNCC3)cc12` came in with an inhibitory constant (Ki) in series [1] of 1.5 nM. In series [2], the IC50 was determined as 27 nM. In series [3], the fraction unbound is > 0.2.

In series [1], `O=S(=O)(c1cccc2ccccc12)c1n[nH]c2ccc(NCC3CCNCC3)cc12` yielded an inhibitory constant (Ki) of 3.5 nM. For the same compound, the IC50 in series [2] worked out at 174 nM. In series [3], the fraction unbound was > 0.2.

Regarding `O=C(Nc1cccc2c(S(=O)(=O)c3cccc4ccccc34)n[nH]c12)C1CCCNC1` (stereo not drawn), the Ki in series [1] came to 9.8 nM. Also, in series [2], the 50% inhibitory concentration (IC50) was found to be 48 nM. Further, the fraction unbound in series [3] was > 0.2.

On to `CC(C)[C@H](N)CNc1ccc2[nH]nc(S(=O)(=O)c3cccc4ccccc34)c2c1`, for which the fraction unbound in series [3] was > 0.2.

`O=S(=O)(c1cccc2ccccc12)c1n[nH]c2c(NC3CCCNC3)cccc12` (stereo not drawn) showed an inhibitory constant (Ki) in series [1] of 66 nM. In series [3], the fraction unbound was > 0.2.

As for `O=C(CCN1CCCCC1)Nc1ccc2c(S(=O)(=O)c3cccc4ccccc34)n[nH]c2c1`, the inhibition constant (Ki) in series [1] was found to be 12 nM. Moreover, the IC50 in series [2] was found to be 90 nM. In series [3], the fraction unbound was > 0.2.

`NCCNCc1ccc2[nH]nc(S(=O)(=O)c3cccc4ccccc34)c2c1` yielded a Ki in series [1] of 12 nM. Besides, the IC50 in series [2] worked out at 156 nM. Moreover, in series [3], the fraction unbound was > 0.2.

In series [1], `NCCNc1cccc2c(S(=O)(=O)c3cccc4ccccc34)n[nH]c12` came in with a Ki of 17 nM. Moreover, the IC50 in series [2] worked out at 93 nM. Besides, the fraction unbound in series [3] is > 0.2.

For `NCCNc1ccc2[nH]nc(S(=O)(=O)c3cccc4ccccc34)c2c1`, the affinity in series [1] corresponds to a Ki of 6.7 nM. The IC50 in series [2] stood at 13 nM. The fraction unbound in series [3] is > 0.2.

The compound `O=S(=O)(c1cccc2ccccc12)c1n[nH]c2ccc(NC3CCCNC3)cc12` (stereo not drawn) displayed a Ki in series [1] of 1.7 nM. The IC50 in series [2] amounted to 95 nM. The fraction unbound in series [3] was > 0.2.

Turning to `O=S(=O)(c1cccc2ccccc12)c1n[nH]c2cccc(NC3CCNCC3)c12`, affinity in series [1] was put at a Ki of 2.8 nM. In addition, in series [2], the IC50 came to 56 nM. The fraction unbound in series [3] is > 0.2.

As to `O=S(=O)(c1cccc2ccccc12)c1n[nH]c2cccc(NCC3CCNCC3)c12`, the Ki in series [1] worked out at 9.5 nM. For the same compound, in series [2], the IC50 was determined as 21 nM. In addition, the fraction unbound in series [3] is > 0.2.

Regarding `CN(C)CCC(=O)Nc1cccc2c(S(=O)(=O)c3cccc4ccccc34)n[nH]c12`, in series [1], the inhibition constant Ki was found to be 4.8 nM. Further, in series [2], the IC50 was 137 nM. The fraction unbound in series [3] was > 0.2.

`O=S(=O)(c1cccc(F)c1)c1n[nH]c2ccc(NC3CCNCC3)cc12` gave an inhibition constant (Ki) in series [1] of 6.7 nM. Also, in series [2], the IC50 came out at 94 nM. Further, in series [3], the fraction unbound is > 0.2.

`O=C(NCCN1CCCCC1)c1ccc2[nH]nc(S(=O)(=O)c3cccc4ccccc34)c2c1` returned a Ki in series [1] of 107 nM. For the same compound, in series [3], the fraction unbound was > 0.2.

In the case of `Cc1cccc(S(=O)(=O)c2n[nH]c3ccc(NC4CCNCC4)cc23)c1`, in series [1], the affinity corresponds to a Ki of 0.8 nM. In series [2], the IC50 was 19 nM. Besides, in series [3], the fraction unbound was > 0.2.

In series [1], `O=C(Nc1ccc2c(S(=O)(=O)c3cccc4ccccc34)n[nH]c2c1)C1CCNCC1` returned an inhibitory constant (Ki) of 31 nM. The fraction unbound in series [3] was > 0.2.

With `COc1ccc(S(=O)(=O)c2n[nH]c3ccc(NC4CCNCC4)cc23)cc1`, in series [1], the affinity, expressed as Ki, was 9.8 nM. Further, the half-inhibitory concentration (IC50) in series [2] was 126 nM. Further, in series [3], the fraction unbound is > 0.2.

In series [1], `CCN(CC)CCC(=O)Nc1ccc2c(S(=O)(=O)c3cccc4ccccc34)n[nH]c2c1` displayed a Ki of 65 nM. Besides, the fraction unbound in series [3] was > 0.2.

In turn, `O=S(=O)(c1cccc2ccccc12)c1n[nH]c2cc(NC3CCCNC3)ccc12` (stereo not drawn) returned a Ki in series [1] of 57 nM. In addition, in series [3], the fraction unbound is > 0.2.

As for `O=S(=O)(c1cccc2ccccc12)c1n[nH]c2cc(NCC3CCNCC3)ccc12`, the inhibition constant (Ki) in series [1] turned out to be 44 nM. The fraction unbound in series [3] is > 0.2.

As to `CN(C)CCN(C)Cc1ccc2[nH]nc(S(=O)(=O)c3cccc4ccccc34)c2c1`, affinity in series [1] was put at a Ki of 14 nM. Moreover, the IC50 in series [2] stood at 91 nM. Moreover, the fraction unbound in series [3] was > 0.2.

`O=S(=O)(c1cccc2ccccc12)c1n[nH]c2cc(NC3CCNCC3)ccc12` came in with an inhibition constant (Ki) in series [1] of 53 nM. Moreover, the fraction unbound in series [3] is > 0.2.

For `O=C(CCN1CCCCC1)Nc1cccc2c(S(=O)(=O)c3cccc4ccccc34)n[nH]c12`, in series [1], the inhibition constant (Ki) amounted to 24 nM. Further, the fraction unbound in series [3] is > 0.2.
